Compound activity as filed in PubChem.
Compounds with a hit are over-represented: about 2.6% of the library has one in this group of screens.
TCR CD3 inh: inhibitors of human TCR-CD3 interaction | 0.37% of 360,000 active | TAMRA-labeled TCR probe fluorescence, biochemical | inhibition, % at 9.4 µM | AID 651800; in the data active = inhibition above about 19%;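 also: recombinant mutant TCR 2C K166C tagged with TAMRA read by polarization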
SIAE inh: human SIAE inhibition, primary screen. Q9HAT2. SIAE FP-Rh probe binding, fluorescence polarization. inhibition, % at 9.66 µM. 0.69% of 370,000 active. AID 1053197;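 active = inhibition above a cutoff: mean of compounds within the control limits plus 3 SD of those, cut at about 17% in these data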
Target sequence (Q9HAT2 whole entry, looked up): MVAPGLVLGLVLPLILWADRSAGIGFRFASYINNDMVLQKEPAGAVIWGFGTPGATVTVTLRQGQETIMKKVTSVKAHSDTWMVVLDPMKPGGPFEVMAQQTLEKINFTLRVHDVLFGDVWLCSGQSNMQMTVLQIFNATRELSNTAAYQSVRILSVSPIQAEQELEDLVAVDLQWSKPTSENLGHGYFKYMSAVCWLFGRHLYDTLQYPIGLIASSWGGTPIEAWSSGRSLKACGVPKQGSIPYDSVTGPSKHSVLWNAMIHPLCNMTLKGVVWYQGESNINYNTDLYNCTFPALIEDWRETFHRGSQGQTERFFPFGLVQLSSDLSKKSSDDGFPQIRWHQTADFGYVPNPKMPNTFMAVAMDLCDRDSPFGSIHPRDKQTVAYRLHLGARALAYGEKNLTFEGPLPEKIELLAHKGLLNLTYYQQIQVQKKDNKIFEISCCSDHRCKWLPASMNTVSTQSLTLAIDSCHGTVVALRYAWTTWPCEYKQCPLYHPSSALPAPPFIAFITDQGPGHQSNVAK
HTRA1 inh: HTRA1 (human) protease inhibition | Q92743 | 0.5% of 340,000 active | recombinant HTRA1, FP-rhodamine activity-based probe, fluorescence polarization | inhibition, % at 5.96 µM; in the data active = inhibition above about 36%
ABHD4 inh: inhibitors of mouse ABHD4 | Q8VD66 | purified mABHD4, FP-Rh probe fluorescence polarization | inhibition, % at 8.92 µM | 0.54% of 370,000 active | AID 720543;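 active = inhibition exceeding the mean over every tested compound plus 3 SD, cut at about 30% in these data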
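Test system: mABHD4 protein; Read-out basis: % inhibition; Incubation: 45 min + 60 min at 25 °C; Repeats: single replicate; Technique: fluorescence polarization with parallel and perpendicular emission, 525/598 nm; Compound: 8.92 µM, single dose; Benchmarks: full inhibition S159A mutant plus DMSO, zero as sample-well median.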
PRMT1 inh: PRMT1 (human) inhibition, primary screen | recombinant PRMT1, activity-based probe fluorescence polarization | 1.3% of 370,000 active | AID 652257 | inhibition, % at 2.79 µM;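 active = inhibition above about 21% made by adding two undisclosed values, limit read from the data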
PRMT1 confirm: PRMT1 (human) inhibition, FP confirmation; shares compounds with PRMT1 inh; recombinant His-PRMT1, activity-based probe fluorescence polarization; inhibition, % at 2.79 µM; 42% of 3,300 active;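 active = mean inhibition across replicates above the hit cutoff derived for the earlier primary screen, cut at about 22% in these data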
Each line names hits and unclear results; the compound was inactive in the other large screens (follow-up assays come after a bar, where shown).

Cc1cc(N)c(NC2=CC(=O)CC(C)(C)C2)cc1C	PRMT1 inh 27 | PRMT1 confirm inactive
NC(=O)SCC(=O)Nc1cccc(Cl)c1	PRMT1 inh 73 | PRMT1 confirm 101
C/C(=N\NC(=S)NCCc1ccccc1)c1cccs1	PRMT1 inh 29 | PRMT1 confirm inactive
O=C(NC(Cc1ccccc1)C(=O)O)/C(=C/c1ccco1)NC(=O)c1cccc(Br)c1 (stereo unspecified)	PRMT1 inh 25 | PRMT1 confirm inactive
COC(=O)c1ccc2nc(-c3ccco3)c(Cc3ccc(C)cc3)n2c1	PRMT1 inh 34 (no result: HTRA1 inh) | PRMT1 confirm inactive
COc1ccc(CCNC(=O)CCNC(=O)N2CC(=O)Nc3ccccc32)cc1	none
CC(C)(NC(=O)c1ccccc1)c1nc2ccccc2s1	PRMT1 inh 59 | PRMT1 confirm 82
O=C(CSc1nc(-c2ccc(Cl)cc2)[nH]c(=O)n1)Nc1cccc(Cl)c1	PRMT1 inh 51 (no result: HTRA1 inh) | PRMT1 confirm inactive
O=c1[nH]c(-[n+]2ccc3ccccc3c2)c(/C=N/N=C(\[O-])c2ccccc2)s1	PRMT1 inh 54 | PRMT1 confirm inactive
Nn1c(-c2cccc(O)c2)nnc1-c1cccc(O)c1	none
S=c1[nH]nc(COc2ccccc2)n1/N=C/c1ccc(Cl)cc1	none
O=C1NNC(c2ccccc2)=N/C1=C\c1ccco1	PRMT1 inh 30 | PRMT1 confirm inactive
COc1cc(/C=C2\C(=O)NN(c3ccc(C)cc3)C2=O)cc([N+](=O)[O-])c1O	PRMT1 inh 30 | PRMT1 confirm inactive
Cn1c(COc2ccccc2)nnc1SCCSc1nnc(COc2ccccc2)n1C	none
O=C1C=CC(=O)N1CCCCCCCCCCN1C(=O)C=CC1=O	PRMT1 inh 82 | PRMT1 confirm 98
COc1cccc(-c2cc(CNC(=O)[C@H]3O[C@@H](n4ccc(N)nc4=O)[C@H](O)[C@@H]3O)no2)c1	none (no result: HTRA1 inh)
Cc1ccc(NCSc2ccc(Cl)cc2)cc1	none
CC(=O)c1cc(NC(=O)c2ccc(C)cc2)c(=O)oc1C	PRMT1 inh 33 | PRMT1 confirm inactive
CCC(=O)Nc1nc(C)c(-c2csc(Nc3cccc(O)c3)n2)s1	PRMT1 inh 49 | PRMT1 confirm inactive
CC(=O)Nc1ccc(Br)c2ccccc12	none
CCCNC(=O)c1ccc2snnc2c1	none
CC(=O)Nc1ccc2sn(-c3ccccc3)c(=O)c2c1	PRMT1 inh 77 | PRMT1 confirm 89
CC(=O)c1cccc(NC(=O)C(C)OC(=O)C2=NNC(=O)CC2)c1 (stereo unspecified)	none
O=C(COC(=O)CNC(=O)c1ccccc1)NCCc1ccccc1	none
CCOC(=O)C1CCCN(C2CC(=O)N(c3ccc(NC(C)=O)cc3)C2=O)C1 (stereo unspecified)	PRMT1 inh 37 | PRMT1 confirm inactive
CCC1(C)Cc2c(C#N)c(N)sc(=S)c2CO1 (stereo unspecified)	PRMT1 inh 28 | PRMT1 confirm 27
Cc1ccccc1SCC(=O)OCC(=O)NCc1ccccc1	none
O=C(Nc1ccccc1)N1c2ccccc2SC1c1ccco1 (stereo unspecified)	none (no result: HTRA1 inh)
COc1ccc(O)c(/C=c2/sc3nc4cc(C)c(C)cc4n3c2=O)c1	PRMT1 inh 39 | PRMT1 confirm 70
O=C(Sc1cccc2cccnc12)c1ccc(F)cc1	PRMT1 inh 27 (no result: HTRA1 inh) | PRMT1 confirm 27
COc1ccc(CCN(/C=C2\Sc3ccccc3C2=O)C(C)=O)cc1OC	PRMT1 inh 67 (no result: HTRA1 inh) | PRMT1 confirm 45
CCOC(=O)c1ccc(NC(=O)c2nc(S(=O)(=O)Cc3ccccc3)ncc2Cl)cc1	none
Cc1ccc(S(=O)(=O)C2CS(=O)(=O)CC2O)cc1 (stereo unspecified)	none
O=C(O)c1cccc(Oc2ccc(C(=O)O)c([N+](=O)[O-])c2)c1	none
C=C1C(=O)C23C(O)C1CCC2C12CCCC(C)(COC(C)=O)C1C(O)C3(O)OC2 (stereo unspecified)	PRMT1 inh 31 | PRMT1 confirm 33
Cc1cc(C)nc(Sc2ncnc(N)c2[N+](=O)[O-])n1	PRMT1 inh 47 | PRMT1 confirm inactive
O=c1sc(/C=N/Nc2ccccc2)c(Cl)n1Cc1ccccc1	PRMT1 inh 59 | PRMT1 confirm inactive
Cn1c(COc2ccc(Br)cc2)nnc1SC1CCc2ccccc2C1=O (stereo unspecified)	PRMT1 inh 53 | PRMT1 confirm inactive
O=[N+]([O-])c1ccc(-c2csc3[n+]2CCS3)cc1	PRMT1 inh 47 | PRMT1 confirm inactive
Cc1ccc(S(=O)(=O)CCC(=O)c2ccc(F)cc2)cc1	none
CCCCCCC(=O)N(O)C1CC(=O)N(c2ccc(Br)cc2)C1=O (stereo unspecified)	PRMT1 inh 42 | PRMT1 confirm 73
O=C1CN(CC(=O)Nc2cccc(Cl)c2Cl)c2ccccc2N1	PRMT1 inh 52 | PRMT1 confirm 76
CCOc1ccc(OCCC(=O)OCC(=O)N(CC)c2c(N)n(Cc3ccccc3)c(=O)[nH]c2=O)cc1	none
O=C(Nc1ccc(N2CCOCC2)c(Cl)c1)c1c(F)c(F)c(F)c(F)c1F	none
CN1CCN(C(=S)c2ccc([N+](=O)[O-])cc2)CC1	PRMT1 inh 36 | PRMT1 confirm 45
Cc1ccc(O)c(N=Cc2sc3ccccc3c2Cl)c1	none
O=C(NCc1ccco1)c1cc2nc(-c3cccs3)cc(C(F)(F)F)n2n1	PRMT1 inh 34 | PRMT1 confirm inactive
CCOc1ccc(N2C(=O)CC(NC3CCN(C(=O)c4cccs4)CC3)C2=O)cc1 (stereo unspecified)	PRMT1 inh 89 | PRMT1 confirm inactive
Cc1c(O)nc(SCC(=O)Nc2ccc3c4c(cccc24)CC3)n(-c2ccccc2)c1=O	PRMT1 inh 29 | PRMT1 confirm 23
Cc1ccccc1N1C(=O)CC(Sc2nnc(-c3ccccc3)o2)C1=O (stereo unspecified)	PRMT1 inh 83 | PRMT1 confirm 68
CN=C(c1ccco1)n1c(=S)nc(-c2ccco2)n(C)c1=S	PRMT1 inh 30 | PRMT1 confirm 23
COc1ccc(-c2cc(C(=O)N3CCN(c4ccccc4O)CC3)c3ccccc3n2)cc1OC	none
CC1CCCC(C)N1C(=O)c1ccccc1 (stereo unspecified)	none (no result: HTRA1 inh)
